Test results as given in ChEMBL document CHEMBL3046500, “Secondary metabolites from Glycine soja and their growth inhibitory effect against Spodoptera litura” (J Agric Food Chem, 2011).
Active and inactive are the calls of the source. The calls are words filed in the database; no cut-off is given here.

Assays:
Spodoptera litura [1] = assay: Drug metabolism in fourth instar larval stage of Spodoptera litura assessed in excrements after feeding diet containing compound by HPLC analysis; format: ADME, organism-based; settings: in vivo, po
How it was run: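 Excrement from treated and control larvae was collected separately, extracted with methanol under ultrasonication (3 × 20 min), centrifuged, and the supernatant run on RP-18 HPLC (250 × 4.6 mm, 5 μm) at 30 °C and 1.0 mL/min. Elution used a water/methanol gradient set per analyte over 0–30 min, then 95% methanol. DAD read at 210/238/254/280 nm; TLC (CHCl3/MeOH 4:1) for a non-UV-absorbing analyte.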

Spodoptera litura [2] = assay: Insecticidal activity against fourth instar larval stage of Spodoptera litura in glandless fresh cabbage leaves assessed as growth inhibition measured 3 days after feeding diet containing compound; format: functional, organism-based
How it was run: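 Larvae starved 4 h, weighed, then placed on treated material for 4 h. They were then moved to fresh untreated leaves or artificial diet. This was repeated every 24 h, with each larva's weight recorded. Seven replicates per treatment; whole experiment run three times.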

Spodoptera litura [3] = assay: Antifeedant activity against fourth instar larval stage of Spodoptera litura on fresh cabbage leaves; format: functional, organism-based

| SMILES | Drug metabolism (Spodoptera litura [1]) | growth inhibition (GI) (Spodoptera litura [2]) | Activity (Spodoptera litura [3]) |
| --- | --- | --- | --- |
| O=c1c(-c2ccc(O)cc2)coc2cc(O)ccc12 [DAIDZEIN] | Not Active | Active | inactive |
| O=c1c(-c2ccc(O)cc2)coc2cc(O)cc(O)c12 [GENISTEIN] | Active | inactive | inactive |
| O=c1c(-c2ccc(O)cc2)coc2cc(O[C@@H]3O[C@H](CO)[C@@H](O)[C@H](O)[C@H]3O)cc(O)c12 [GENISTIN] | Active | inactive | inactive |
| CO[C@H]1[C@H](O)[C@@H](O)[C@@H](O)[C@H](O)[C@@H]1O [METHYLINOSITOL] | Active | inactive | inactive |
